The target in one series is Cholinesterase (Equus caballus, UniProt P81908). The series is described as follows: Inhibition of equine serum BuChE using S-butyrylthiocholine iodide as susbtrate preincubated for 6 mins followed by substrate addition measured up to 3 mins by Ellman's method. In general terms: DTNB colorimetry detects thiols as they appear.
A short description of series [1]: Disaggregation of Cu2+-induced preformed fibrils of amyloid beta (1 to 42 residues) (unknown origin) at 25 uM measured after 24 hrs by TEM analysis. The essentials: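 Aβ1-42 (25 µM) with Cu2+ (25 µM) at 37 °C for 24 h, then compound (25 µM) added for another 24 h. 10 µL aliquots put on carbon-coated copper/rhodium grids for 2 min at room temperature, washed twice with water, stained with 1% w/v uranyl acetate, dried 15 min, then imaged by field-emission TEM.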

For series [2], the system named is Mus musculus. The series can be described thus: Effect on total arm entries in Kunming mouse model of scopolamine-induced cognitive impairment in at 2.6 to 23.4 mg/kg, ig pretreated for 30 min followed by scopolamine challenge and measured after 30 mins by Y-maze test. The series is classed as ADME, organism-based. The note with it: in vivo, po, 0.5 h.
In series [3] the target is Amyloid-beta precursor protein (Homo sapiens) (UniProt P05067). The series is described as follows: Inhibition of self-induced amyloid beta (1 to 42) (unknown origin) aggregation at 25 uM after 24 hrs by thioflavin-T based fluorescence assay relative to control.
Chain of Amyloid-beta precursor protein (Homo sapiens) (P05067 whole entry): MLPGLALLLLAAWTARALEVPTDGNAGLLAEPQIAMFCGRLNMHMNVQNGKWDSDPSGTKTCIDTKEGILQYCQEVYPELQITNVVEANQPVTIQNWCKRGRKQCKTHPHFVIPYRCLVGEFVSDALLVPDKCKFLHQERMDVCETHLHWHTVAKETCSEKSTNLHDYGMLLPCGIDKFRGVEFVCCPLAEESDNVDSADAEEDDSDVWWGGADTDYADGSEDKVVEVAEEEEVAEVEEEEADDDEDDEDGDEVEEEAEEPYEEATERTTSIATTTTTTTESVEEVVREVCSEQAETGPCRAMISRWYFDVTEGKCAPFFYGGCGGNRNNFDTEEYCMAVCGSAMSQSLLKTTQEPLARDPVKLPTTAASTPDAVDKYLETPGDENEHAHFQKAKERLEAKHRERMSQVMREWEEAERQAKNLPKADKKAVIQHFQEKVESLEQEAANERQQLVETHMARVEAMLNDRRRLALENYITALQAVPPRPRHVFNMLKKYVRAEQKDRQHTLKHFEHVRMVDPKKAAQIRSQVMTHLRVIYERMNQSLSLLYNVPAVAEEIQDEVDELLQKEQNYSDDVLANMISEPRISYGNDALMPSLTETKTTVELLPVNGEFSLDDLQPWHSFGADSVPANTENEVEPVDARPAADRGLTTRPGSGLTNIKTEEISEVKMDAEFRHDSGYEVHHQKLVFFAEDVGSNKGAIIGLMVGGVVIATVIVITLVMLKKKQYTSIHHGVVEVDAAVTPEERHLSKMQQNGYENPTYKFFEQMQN
Series [4] has as its target T1, Amine oxidase [flavin-containing] A (Homo sapiens, UniProt P21397).
T1 sequence (P21397 whole entry): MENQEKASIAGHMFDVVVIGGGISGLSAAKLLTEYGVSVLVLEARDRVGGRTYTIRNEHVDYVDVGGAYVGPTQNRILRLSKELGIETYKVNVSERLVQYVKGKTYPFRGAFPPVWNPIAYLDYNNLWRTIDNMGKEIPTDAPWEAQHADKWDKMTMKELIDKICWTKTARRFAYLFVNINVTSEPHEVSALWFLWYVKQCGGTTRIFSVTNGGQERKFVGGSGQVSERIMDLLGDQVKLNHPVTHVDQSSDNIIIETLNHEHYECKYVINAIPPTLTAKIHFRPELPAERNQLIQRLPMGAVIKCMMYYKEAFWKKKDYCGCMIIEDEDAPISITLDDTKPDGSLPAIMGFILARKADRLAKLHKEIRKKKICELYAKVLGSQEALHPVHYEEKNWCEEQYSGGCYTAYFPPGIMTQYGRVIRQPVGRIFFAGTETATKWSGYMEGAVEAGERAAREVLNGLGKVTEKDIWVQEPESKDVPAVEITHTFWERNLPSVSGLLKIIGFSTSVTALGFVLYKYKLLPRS
The series can be described thus: Inhibition of recombinant human MAO-A expressed in baculovirus infected BTI insect cells at 12.5 uM using kynuramine as substrate measured after 30 mins by fluorescence based assay relative to control. To be noted: 0.5 h.

The test system of series [5] is Mus musculus. The series can be described thus: Reversal of scopolamine-induced memory cognitive memory impairment in Kunming mouse assessed as increase in spontaneous alteration behavior at 2.6 mg/kg, ig pretreated for 30 mins followed by scopolamine challenge and after 30 mins by Y-maze test. The series is classed as functional, organism-based.
Series [6] addresses Cholinesterase (Equus caballus) (UniProt P81908). The series can be described thus: Reversible inhibition of equine serum BuChE assessed as enzyme activity at 0.1 times IC50 using butyrylthiocholine iodide as substrate measured at 120 mins by Ellman's method relative to control. Set-up: scale not given: the % may be the effect or the level left. The essentials:
(§1)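 Reversibility tested by recovery of equine serum BuChE activity after dilution of inhibitor, with activity monitored over time up to 240 min by the Ellman method (DTNB read at 412 nm). Activity expressed relative to untreated control. Three independent experiments.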

Series [7] in a line: Metal chelating activity of the compound assessed as formation of Fe2+-compound complex at 37.5 uM after 30 mins by UV-vis absorption spectra analysis. A digest of the protocol: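 Metal binding examined by plate-reader absorbance scan using CuCl2, ZnCl2, AlCl3, FeSO4, CuCl and Fe(NO3)3 as metal sources.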
Series [8] is described as follows: Disaggregation of Cu2+ induced preformed fibrils of amyloid beta (1 to 42) (unknown origin) at 25 uM preincubated with Cu2+ for 24 hrs followed by compound addition and measured after 24 hrs by thioflavin-T based fluorescence assay relative to control. A digest of the protocol:
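Aβ1-42 (25 µM) and Cu2+ (25 µM) preincubated at 37 °C for 24 h, then compound (25 µM) added and incubated a further 24 h at 37 °C. ThT (5 µM in 50 mM glycine-NaOH, pH 8.5) added; fluorescence at ex 446/em 490 nm, background subtracted, % vs no-compound control. Three independent experiments.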

Series [9] is described as follows: Antioxidant activity assessed as trolox equivalents of AAPH radical scavenging activity preincubated for 15 mins followed by AAPH addition and measured every minute for 90 mins by ORAC-FL assay. Type of series: functional.
A short description of series [10]: Inhibition of Cu2+-induced amyloid beta (1 to 42 residues) (unknown origin) aggregation assessed as appearance of small bulk aggregates at 25 uM after 24 hrs uranyl acetate staining-based by TEM analysis. The essentials: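 Aβ1-42 (25 µM) and Cu2+ (25 µM) incubated with compound at 37 °C for 24 h. Aliquots applied to carbon-coated copper/rhodium grids for 2 min at room temperature, washed with water, stained with 1% w/v uranyl acetate, air-dried 15 min, then examined by field-emission TEM.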

Series [11] relates to Mus musculus. The series is described as follows: Reversal of scopolamine-induced memory cognitive memory impairment in Kunming mouse assessed as change in spontaneous alteration behavior at 7.8 mg/kg, ig pretreated for 30 mins followed by scopolamine challenge and after 30 mins by Y-maze test (reference value: 45.6%). The series is classed as functional.
The next series can be described thus: in vitro. To be noted: PAMPA, pH 7.4. Background: The PAMPA barrier holds no transporters, so it reflects passive diffusion.
Series [12] can be described thus: Metal chelating activity assessed as mole fraction of compound required to show 1:1 stoichiometry for compound-Cu2+ complex at 37.5 uM after 30 mins by UV spectrometry method. A digest of the protocol: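 Molar-ratio method: a methanol solution of compound (final 37.5 µM) titrated with ascending amounts of CuCl2, with absorbance followed at 426 nm by plate reader.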

Series [13] in a line: Inhibition of Cu2+-induced amyloid beta (1 to 42 residues) (unknown origin) aggregation at 25 uM after 24 hrs by thioflavin-T based fluorescence assay relative to control. The essentials: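 Aβ1-42 (25 µM) and Cu2+ (25 µM) incubated at 37 °C for 24 h with or without compound (25 µM). ThT (5 µM in 50 mM glycine-NaOH, pH 8.5) then added; fluorescence read at ex 446/em 490 nm. Inhibition = (1−IFi/IFc)×100 after background subtraction. Three independent experiments.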

Series [14] addresses Cholinesterase (Homo sapiens) (UniProt P06276). The series can be described thus: Reversible competitive inhibition of BuChE (unknown origin) assessed as […] at 1 to 6 uM using butyrylthiocholine iodide as susbtrate.
A short description of series [15]: Toxicity in Kunming mouse assessed as mortality at 20 to 500 mg/kg measured up to 14 days. To be noted: in vivo, 336 h. The series is classed as organism-based.
For series [16], the target named is Cholinesterase (Equus caballus) (UniProt P81908). The series can be described thus: Reversible inhibition of equine serum BuChE assessed as enzyme activity at 0.1 times IC50 using butyrylthiocholine iodide as substrate by Ellman's method relative to control. Further details: scale not given: the % may be the effect or the level left. A digest of the protocol: as §1
Chain of Cholinesterase (Equus caballus) (P81908 whole entry): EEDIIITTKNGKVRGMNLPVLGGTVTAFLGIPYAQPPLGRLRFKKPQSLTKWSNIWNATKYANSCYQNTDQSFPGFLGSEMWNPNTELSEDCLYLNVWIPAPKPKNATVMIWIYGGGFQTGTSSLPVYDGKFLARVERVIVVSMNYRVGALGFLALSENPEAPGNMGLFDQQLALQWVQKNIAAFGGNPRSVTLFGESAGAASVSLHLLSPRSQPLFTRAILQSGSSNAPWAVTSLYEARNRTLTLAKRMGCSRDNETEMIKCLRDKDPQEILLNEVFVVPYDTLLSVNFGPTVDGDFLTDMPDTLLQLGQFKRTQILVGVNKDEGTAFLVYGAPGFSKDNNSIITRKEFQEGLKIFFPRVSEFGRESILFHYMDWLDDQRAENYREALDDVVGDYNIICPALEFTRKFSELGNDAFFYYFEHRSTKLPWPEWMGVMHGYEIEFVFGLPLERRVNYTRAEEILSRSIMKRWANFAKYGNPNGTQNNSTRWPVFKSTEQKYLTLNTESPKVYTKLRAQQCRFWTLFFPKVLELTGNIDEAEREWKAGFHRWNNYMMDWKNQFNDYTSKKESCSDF

A further series has as its system PC-12. The series can be described thus: Neuroprotective activity against H2O2-induced cell death in rat PC12 cells assessed as cell viability at 10 uM pretreated for 2 hrs followed by H2O2 addition measured after 30 mins by MTT assay (reference value: 49.6%). Type of series: functional. The note with it: read-out: Activity.

This note sets out measurements from ChEMBL document CHEMBL4364279, “Design, synthesis, in-silico and biological evaluation of novel chalcone-O-carbamate derivatives as multifunctional agents for the treatment of Alzheimer's disease” (Eur J Med Chem, 2019).

The structures appear in SMILES notation. Activity calls are given as the source filed them. No cut-off for these calls is given here.

Chain of Cholinesterase (P81908 whole entry, the tested form may be a part): as the sequence (P81908 whole entry) above
Chain of Cholinesterase (Homo sapiens) (P06276 whole entry): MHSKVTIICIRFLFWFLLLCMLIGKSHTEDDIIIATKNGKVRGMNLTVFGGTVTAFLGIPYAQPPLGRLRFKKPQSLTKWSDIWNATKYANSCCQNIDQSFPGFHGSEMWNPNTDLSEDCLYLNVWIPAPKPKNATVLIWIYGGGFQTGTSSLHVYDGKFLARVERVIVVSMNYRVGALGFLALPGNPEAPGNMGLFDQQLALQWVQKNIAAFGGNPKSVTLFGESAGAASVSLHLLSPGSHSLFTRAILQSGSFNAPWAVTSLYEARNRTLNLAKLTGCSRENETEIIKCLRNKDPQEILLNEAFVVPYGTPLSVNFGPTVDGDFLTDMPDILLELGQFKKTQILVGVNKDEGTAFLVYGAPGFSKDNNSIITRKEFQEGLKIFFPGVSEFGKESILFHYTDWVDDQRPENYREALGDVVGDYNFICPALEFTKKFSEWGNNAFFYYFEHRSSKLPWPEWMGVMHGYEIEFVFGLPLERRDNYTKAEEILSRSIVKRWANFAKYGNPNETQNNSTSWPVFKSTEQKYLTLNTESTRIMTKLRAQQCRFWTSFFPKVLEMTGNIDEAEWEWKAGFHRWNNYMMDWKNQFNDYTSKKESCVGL

For orientation: IC50 means the midpoint of a concentration-inhibition curve. As a reminder, the inhibition is the drop in the measured response relative to a control, in per cent. As usually defined, the Papp is the rate of passage across a membrane or cell layer, normalised by area and donor concentration. For the compound `CCN(C)C(=O)Oc1cccc(/C=C/C(=O)c2ccccc2O)c1`, at Cholinesterase, the IC50 is 3.1 µM. Besides, the result (in series [1]; with Mus musculus [5]) was Active. For the same compound, the Activity result in the series on Mus musculus [2] was “Non-Toxic”; in series [6] it was below 75.1%; in series [8] it was 83.1%; in series [9] it was 1.3 µMequiv/µM; in the series on Mus musculus [11], 65.1%; in series [12], 0.97 molar ratio. In addition, the Activity entry in series [15] was “Non-Toxic”; in [16] it was 50.8%. Further, the inhibition in series [3] is 63.9%; in series [13], 78.3%. In addition, the inhibition at 12.5 µM in series [4] stood at 16.4%. The outcome in series [7] was inactive. Moreover, the inhibition result in series [10] and in series [14] was “Active” each time. Besides, the Papp at 100 ug/ml in the series “in vitro” came to 15.7 ×10⁻⁶ cm/s. In the series with PC-12, the viability at 10 µM worked out at 78.3%.
